In data set [1] the test system is Acinetobacter baumannii. As to the kind of experiment: Antibacterial activity against Acinetobacter baumannii 2018-006 assessed as bacterial growth inhibition by broth microdilution assay. The class given is functional. The method in brief:
(§1)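 Broth microdilution MIC. Strains grown overnight on blood agar at 37 °C, colonies suspended in TSB and grown to OD600 0.5. Compounds dissolved in DMSO (6.4 mg mL−1 stock), diluted serially in CAMHB (12.5 μg mL−1 Mg2+, 20 μg mL−1 Ca2+) on polypropylene plates. Final inoculum 10^6 CFU mL−1, 37 °C under gas-permeable membrane. MIC is the lowest concentration with no visible growth, consistent across at least triplicate experiments.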
In general terms: Dilution methods test growth across graded concentrations, often in twofold steps.

The test system of data set [2] is Pseudomonas aeruginosa. Briefly: Antibacterial activity against Pseudomonas aeruginosa ATCC 27853 assessed as bacterial growth inhibition by broth microdilution assay. The class given is functional. The method in brief: (§2)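 Broth microdilution. Bacteria from glycerol stocks were grown overnight on blood agar at 37 °C, then colonies were suspended in TSB and grown to OD600 0.5. Compounds were dissolved in DMSO at 6.4 mg mL−1 (stock) and serially diluted in CAMHB (Mg2+ 12.5, Ca2+ 20 μg mL−1) in polypropylene plates. Inoculum was 10^6 CFU mL−1 final, incubated at 37 °C. MIC = lowest concentration without visible growth; values consistent across at least triplicate experiments.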

In data set [3] the test system is Acinetobacter baumannii. Briefly: Antibacterial activity against Acinetobacter baumannii ATCC 17978 assessed as bacterial growth inhibition by broth microdilution assay. The data set is classed as functional. The method in brief:
as §1

The subject of data set [4] is Acinetobacter baumannii. Briefly: Antibacterial activity against multidrug-resistant Acinetobacter baumannii assessed as bacterial growth inhibition by broth microdilution assay. The data set is classed as functional. The method in brief: as §1
For data set [5], the system named is Pseudomonas aeruginosa. Briefly: Antibacterial activity against Pseudomonas aeruginosa NRZ 03961 assessed as bacterial growth inhibition by broth microdilution assay. The data set is classed as functional. The method in brief: as §2
Data set [6] deals with Klebsiella pneumoniae. Briefly: Antibacterial activity against Klebsiella pneumoniae NCTC 13443 assessed as bacterial growth inhibition by broth microdilution assay. The data set is classed as functional. Put shortly: as §2
Data set [7] concerns Escherichia coli. As to the kind of experiment: Antibacterial activity against Escherichia coli 1313 assessed as bacterial growth inhibition by broth microdilution assay. The data set is classed as functional. Put shortly:
as §2

Data set [8] relates to Escherichia coli. Briefly: Antibacterial activity against Escherichia coli ATCC 25922 assessed as bacterial growth inhibition by broth microdilution assay. The class given is functional. Put shortly: as §2
Data set [9] relates to Klebsiella pneumoniae. Briefly: Antibacterial activity against Klebsiella pneumoniae ATCC 13883 assessed as bacterial growth inhibition by broth microdilution assay. The data set is classed as functional. The method in brief:
as §2

In data set [10] the test system is Escherichia coli. As to the kind of experiment: Antibacterial activity against multidrug-resistant Escherichia coli NCTC 13846 assessed as bacterial growth inhibition by broth microdilution assay. The data set is classed as functional. The method in brief:
as §1

A short description of data set [11]: Cytotoxicity against human ciPTEC cells assessed as reduction in cell viability at 250 uM incubated for 24 hrs by PrestoBlue reagent based fluorescence assay. The data set is classed as toxicity. Put shortly: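 Differentiated ciPTEC-14.4 (conditionally immortalized) cells were washed with HBSS and then exposed to 250 μM compound in serum-free supplemented DMEM/F-12 for 24 h at 37 °C. After an HBSS wash, cells were incubated with 10% PrestoBlue in HBSS at 37 °C in the dark. Fluorescence was read at ex 530/em 590 nm, background-corrected, and expressed relative to medium-only cells; triplicates.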

Data set [12] deals with Pseudomonas aeruginosa. Briefly: Antibacterial activity against Pseudomonas aeruginosa NRZ 08418 assessed as bacterial growth inhibition by broth microdilution assay. The class given is functional. Put shortly:
as §2

Data set [13] deals with Acinetobacter baumannii. As to the kind of experiment: Antibacterial activity against Acinetobacter baumannii ATCC 19606 assessed as bacterial growth inhibition by broth microdilution assay. The data set is classed as functional. Put shortly: as §1
Data set [14] concerns Klebsiella pneumoniae. Briefly: Antibacterial activity against Klebsiella pneumoniae JS-123 assessed as bacterial growth inhibition by broth microdilution assay. The class given is functional. The method in brief: as §2
Data set [15] has as its system Escherichia coli. Briefly: Synergistic antibacterial activity against polymyxin-resistant Escherichia coli assessed as fractional inhibitory concentration index incubated for 18 hrs in presence of novobiocin by checkerboard assay. The class given is functional. Put shortly: (§3)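 8 × 8 checkerboard (64 combinations, each in triplicate) against E. coli EQAS mcr-2, grown to OD600 0.5 in TSB after overnight blood agar culture. Antibiotic and synergist serially diluted in CAMHB (12.5 μg mL−1 Mg2+, 20 μg mL−1 Ca2+), inoculum 10^6 CFU mL−1, 37 °C for 18 h. OD600 normalized to growth and no-growth controls. FICi calculated from minimal synergistic concentrations and single-agent MICs; ≤0.5 taken as synergy.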

A short description of data set [16]: Cytotoxicity against human ciPTEC cells assessed as reduction in cell viability incubated for 24 hrs by PrestoBlue reagent based fluorescence assay. As to conditions: read-out: TC50. The data set is classed as toxicity. The method in brief:
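ciPTEC-14.4 cells, differentiated, were treated for 24 h at 37 °C with compound at 100, 250, 500 or 1000 μM in serum-free DMEM/F-12 with insulin, transferrin, selenium, hydrocortisone, EGF and triiodothyronine. Viability was measured with 10% PrestoBlue in HBSS (fluorescence ex 530/em 590 nm), corrected for reagent background and normalized to untreated, medium-only control.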

Data set [17] has as its system Escherichia coli. Briefly: Synergistic antibacterial activity against polymyxin-resistant Escherichia coli assessed as fractional inhibitory concentration index incubated for 18 hrs in presence of erythromycin by checkerboard assay. The class given is functional. Put shortly: as §3
For data set [18], the system named is Escherichia coli. Briefly: Synergistic antibacterial activity against polymyxin-resistant Escherichia coli assessed as fractional inhibitory concentration index incubated for 18 hrs in presence of rifampicin by checkerboard assay. The data set is classed as functional. The method in brief:
as §3

≈ marks a conversion by molar mass, not a printed value. Positions of bridges follow the written chain, without caps; N, C: chain ends. Non-standard residues stand in square brackets, D forms with d. Residues, ends and D or L forms follow the SMILES beside them. *: point of attachment. X1 = CC[C@H](C)CCCCC(=O)*; Dab = NCC[C@H](N)C(=O)O

For `CC(C)C[C@@H]1NC(=O)[C@@H](Cc2ccccc2)NC(=O)[C@H](CCN)NC(=O)[C@@H](NC(=O)[C@H](CCN)NC(=O)[C@@H](NC(=O)[C@H](N)CSSCc2cccc(Cl)c2)[C@@H](C)O)CCNC(=O)[C@H]([C@@H](C)O)NC(=O)[C@H](CCN)NC(=O)[C@H](CCN)NC1=O`, the MIC – broadly, the lowest concentration found to suppress growth – in data set [1] was 2 µg/mL (≈ 1.64 µM); in data set [2] it was 4 µg/mL (≈ 3.27 µM); in [3] it was 1 µg/mL (≈ 0.818 µM); in data set [4] it was 4 µg/mL (≈ 3.27 µM); in data set [5], 1 µg/mL (≈ 0.818 µM); in data set [6], 0.25 µg/mL (≈ 0.204 µM). The MIC is 0.125 µg/mL (≈ 0.102 µM) in data set [7]; 1 µg/mL (≈ 0.818 µM) in data set [8]; 0.5 µg/mL (≈ 0.409 µM) in data set [9]; 4 µg/mL (≈ 3.27 µM) in data set [10]; 2 µg/mL (≈ 1.64 µM) in data set [12]; 1 µg/mL (≈ 0.818 µM) in data set [13]. The minimum inhibitory concentration (MIC) in [14] worked out at 0.25 µg/mL (≈ 0.204 µM). Further, the Activity in [11] is above 50%.

On to `CC(C)CCSSC[C@@H](N)C(=O)N[C@H](C(=O)N[C@@H](CN)C(=O)N[C@H]1CCNC(=O)[C@H]([C@@H](C)O)NC(=O)[C@H](CCN)NC(=O)[C@H](CCN)NC(=O)[C@H](CC(C)C)NC(=O)[C@@H](Cc2ccccc2)NC(=O)[C@H](CCN)NC1=O)[C@@H](C)O`, for which the MIC in [1] was 0.25 µg/mL (≈ 0.217 µM); in data set [2] it was 1 µg/mL (≈ 0.866 µM); in data set [3], 0.25 µg/mL (≈ 0.217 µM); in data set [4], 0.25 µg/mL (≈ 0.217 µM); in [5], 1 µg/mL (≈ 0.866 µM); in data set [6] it was 0.25 µg/mL (≈ 0.217 µM). For the same compound, the MIC in [7] was at most 0.125 µg/mL; in data set [8] it was 1 µg/mL (≈ 0.866 µM); in [9] it was 0.25 µg/mL (≈ 0.217 µM); in [10], 4 µg/mL (≈ 3.46 µM); in data set [12], 1 µg/mL (≈ 0.866 µM); in data set [13], 0.25 µg/mL (≈ 0.217 µM). In addition, the MIC in [14] was determined as 0.25 µg/mL (≈ 0.217 µM). The “fractional inhibitory concentration index (FICI)” value is given as 0.19 in data set [15], 0.27 in [17] and 0.14 in [18]. Moreover, the CC50 at 24 h in data set [16] stood at 130 µM.

Take `CC[C@H](C)CCCCC(=O)N[C@@H](CCN)C(=O)N[C@H](C(=O)N[C@@H](CCN)C(=O)N[C@H]1CCNC(=O)[C@H]([C@@H](C)O)NC(=O)[C@H](CCN)NC(=O)[C@H](CCN)NC(=O)[C@H](CC(C)C)NC(=O)[C@@H](Cc2ccccc2)NC(=O)[C@H](CCN)NC1=O)[C@@H](C)O` (X1-[Dab]T[Dab][Dab][Dab][dF]L[Dab][Dab]T; lactam 4-C): the MIC turned out to be 0.125 µg/mL (≈ 0.104 µM) in data set [1]; 1 µg/mL (≈ 0.831 µM) in data set [2]; 0.25 µg/mL (≈ 0.208 µM) in [3]; 0.5 µg/mL (≈ 0.415 µM) in [4]; 1 µg/mL (≈ 0.831 µM) in data set [5]; 0.5 µg/mL (≈ 0.415 µM) in data set [6]. Moreover, the MIC in [7] came to 0.125 µg/mL (≈ 0.104 µM); in [8], 1 µg/mL (≈ 0.831 µM); in data set [9], 0.25 µg/mL (≈ 0.208 µM); in [10] it was 4 µg/mL (≈ 3.32 µM); in [12] it was 1 µg/mL (≈ 0.831 µM); in data set [13], 0.25 µg/mL (≈ 0.208 µM). Further, the MIC in [14] was found to be 0.25 µg/mL (≈ 0.208 µM). The CC50 at 24 h in data set [16] is 1480 µM. In data set [11], the Activity came out at 85%.

For the compound `CC(C)C[C@@H]1NC(=O)[C@@H](Cc2ccccc2)NC(=O)[C@H](CCN)NC(=O)[C@@H](NC(=O)[C@H](CCN)NC(=O)[C@@H](NC(=O)[C@H](N)CSSCCC2CCCCC2)[C@@H](C)O)CCNC(=O)[C@H]([C@@H](C)O)NC(=O)[C@H](CCN)NC(=O)[C@H](CCN)NC1=O`, the MIC came to 0.5 µg/mL (≈ 0.414 µM) in data set [1]; 2 µg/mL (≈ 1.65 µM) in [2]; 1 µg/mL (≈ 0.827 µM) in data set [3]; 1 µg/mL (≈ 0.827 µM) in [4]; 4 µg/mL (≈ 3.31 µM) in data set [5]; 2 µg/mL (≈ 1.65 µM) in data set [6]. Also, the MIC in data set [7] came to 2 µg/mL (≈ 1.65 µM); in [8], 1 µg/mL (≈ 0.827 µM); in [9], 1 µg/mL (≈ 0.827 µM); in data set [10], 8 µg/mL (≈ 6.62 µM); in [12], 4 µg/mL (≈ 3.31 µM); in [13] it was 0.5 µg/mL (≈ 0.414 µM). The MIC in data set [14] was determined as 2 µg/mL (≈ 1.65 µM). In addition, the Activity in [11] was above 50%.
